The species named for assay [1] is Rattus norvegicus. Put plainly: Compound was evaluated for inhibition of binding of [3H]dopamine to rat caudate tissue. The format is functional, organism-based.
The species entered for assay [2] is Rattus norvegicus. Put plainly: Compound was evaluated for inhibition of binding of [3H]spiroperidol to rat caudate tissue. In kind it is functional, organism-based.
In assay [3] the test system is Felis catus. Put plainly: Compound was evaluated for the inhibition of the cardioaccelerator nerve of the cat at a dose 4 umol/kg. In kind it is functional. In outline: (§1)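 Cats were anaesthetised with pentobarbital sodium (30 mg/kg) injected into the thoracic cavity. The right cardioaccelerator nerve was isolated and stimulated through bipolar platinum electrodes at 2 Hz, 2-ms pulses and supramaximal voltage, usually for 30 s. Arterial pressure was recorded from the right femoral artery, and heart rate by cardiotachometer. The highest dose tested was 4 µmol/kg, with n = 3.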

The test system of assay [4] is Felis catus. Put plainly: Compound was evaluated for the inhibition of the cardioaccelerator nerve of the cat at a dose 4 umol/kg (n = 3). The format is functional. The gist of the method:
as §1

The subject of assay [5] is Felis catus. Put plainly: Compound was evaluated for the inhibition of the cardioaccelerator nerve of the cat; I - inactive at a dose 4 umol/kg (n = 3). In kind it is functional, organism-based. In outline: as §1

For orientation: IC50 means the concentration at which inhibition is half-maximal. For orientation: ED50 means the dose that gives a 50% effect, or the effect in half of the subjects.

Calls of active or inactive are those of the source. No cut-off for these calls is given here. A value given as a limit tells only on which side of the number the result lay.

Take `Oc1cc(O)c2c(c1)[C@@H]1CCCN[C@@H]1CC2`: the IC50 in the assay filed under Rattus norvegicus [1] is 11100 nM; in the assay filed under Rattus norvegicus [2], 113000 nM.
As to `CCN1CCC[C@H]2c3cc(O)cc(O)c3CC[C@H]21`, the concentration for half-maximal inhibition (IC50) in the assay listed under Rattus norvegicus [1] stood at 430 nM; in the assay listed under Rattus norvegicus [2], 10000 nM. In addition, in the assay with Felis catus [3], the ED50 is above 4 µmol/kg.
The matching figures for `CCCN1CCC[C@H]2c3cc(O)cc(O)c3CC[C@H]21`: 1700 nM, 11000 nM and above 4 µmol/kg.
Regarding `CCCN1CCC[C@@H]2Cc3c(O)cc(O)cc3C[C@H]21`, the IC50 was 370 nM in the assay filed under Rattus norvegicus [1] and 15000 nM in the assay listed under Rattus norvegicus [2]. Further, the ED50 in the assay on Felis catus [4] worked out at 1.74 µmol/kg.
As for `Oc1cc(O)c2c(c1)[C@@H]1CCCN[C@H]1CC2`, the IC50 in the assay listed under Rattus norvegicus [1] worked out at 1000 nM; in the assay filed under Rattus norvegicus [2] it was 25000 nM.
In the assay on Felis catus [4], `CN1CCc2cccc3c2[C@H]1Cc1ccc(O)c(O)c1-3` [APOMORPHINE] yielded an ED50 of 0.022 µmol/kg. In addition, the IC50 in the assay listed under Rattus norvegicus [2] worked out at 1100 nM.
As to `Oc1cc(O)c2c(c1)C[C@H]1NCCC[C@@H]1C2`, the ED50 result with Felis catus [5] was “inactive”. Besides, the IC50 in the assay filed under Rattus norvegicus [1] was determined as 12800 nM; in the assay listed under Rattus norvegicus [2] it was 264000 nM.
Consider `CCN1CCC[C@@H]2c3cc(O)cc(O)c3CC[C@H]21`, for which the IC50 in the assay filed under Rattus norvegicus [1] turned out to be 90 nM; in the assay filed under Rattus norvegicus [2], 2400 nM. Besides, in the assay on Felis catus [4], it took a dose of 0.0021 µmol/kg to reach the 50% effect level (ED50).
As to `CCN1CCC[C@@H]2Cc3c(O)cc(O)cc3C[C@H]21`, the ED50 entry with Felis catus [5] was “inactive”. Moreover, the half-maximal inhibitory concentration (IC50) amounted to 440 nM in the assay filed under Rattus norvegicus [1] and 32000 nM in the assay filed under Rattus norvegicus [2].
Take `CCCN1CCC[C@@H]2c3cc(O)cc(O)c3CC[C@H]21`: the IC50 in the assay filed under Rattus norvegicus [1] was 40 nM; in the assay filed under Rattus norvegicus [2] it was 1000 nM. For the same compound, the 50% effective dose (ED50) with Felis catus [4] turned out to be 0.0047 µmol/kg.

(Values after ChEMBL document CHEMBL1122567, “Conformationally restricted congeners of dopamine derived from octahydrobenzo[g]quinoline and octahydrobenzo[f]quinoline” (J Med Chem, 1984).)
